Measured values published in ChEMBL document CHEMBL3351523 (Bioorg Med Chem, 2014).

Assays:
[1] = test system: Yellow fever virus; test: Antiviral activity against Yellow fever virus infected in BHK21 cells assessed as inhibition of virus-induced cytopathogenicity after 3 to 4 days by MTT assay; format: functional, organism-based; conditions: BHK-21
[2] = test system: Respiratory syncytial virus; test: Antiviral activity against Respiratory syncytial virus infected in african green monkey Vero 76 cells assessed as reduction in plaque number after 5 days by plaque reduction assay; format: functional, organism-based; conditions: human respiratory syncytial virus, 120 h
[3] = test system: Coxsackievirus B5; test: Antiviral activity against Coxsackievirus B5 infected in african green monkey Vero 76 cells assessed as reduction in plaque number after 3 days by plaque reduction assay; format: functional, organism-based; conditions: Enterovirus B, 72 h
[4] = test system: Vaccinia virus; test: Antiviral activity against Vaccinia Virus infected in african green monkey Vero 76 cells assessed as reduction in plaque number after 3 days by plaque reduction assay; format: functional, organism-based; conditions: Orthopoxvirus vaccinia, 72 h
[5] = test system: Human immunodeficiency virus 1; test: Antiviral activity against HIV1 infected in human MT4 cells assessed as inhibition of virus-induced cytopathogenicity after 4 days by MTT assay; format: functional, organism-based; conditions: Human immunodeficiency virus 1, MT4, 96 h
Outline: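 MT-4 cells (1 × 10^4/well in RPMI) were infected acutely with HIV-1 IIIB, 100 CCID50 (m.o.i. 0.01), with serial dilutions from 100 µM, 1:5. After 4 days at 37 °C, protection from virus-induced cytopathogenicity was read by MTT. EC50 came from linear regression against untreated controls.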

[6] = test system: Poliovirus 1; test: Antiviral activity against Poliovirus type 1 Sabin strain infected in african green monkey Vero 76 cells assessed as reduction in plaque number after 2 days by plaque reduction assay; format: functional, organism-based; conditions: Enterovirus C, 48 h
[7] = test system: Vesicular stomatitis virus; test: Antiviral activity against Vesicular stomatitis virus infected in african green monkey Vero 76 cells assessed as reduction in plaque number after 2 days by plaque reduction assay; format: functional, organism-based; conditions: 48 h
[8] = Cytotoxicity against mock-infected african green monkey Vero 76 cells after 48 to 96 hrs by MTT assay; format: cell-based; conditions: chlorocebus sabaeus, mock-infected Vero 76 cells
[9] = test system: Bovine viral diarrhea virus 1; test: Antiviral activity against Bovine viral diarrhea virus infected in MDBK cells assessed as inhibition of virus-induced cytopathogenicity after 3 to 4 days by MTT assay; format: functional, organism-based; conditions: Bovine viral diarrhea virus isolates and strains
[10] = Cytotoxicity against mock-infected BHK21 cells after 48 to 96 hrs by MTT assay; format: functional; conditions: Mesocricetus auratus, BHK-21
Outline: (§1)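 Mock-infected MDBK (6 × 10^5 cells/mL; MEM-E, 10% horse serum, 1 mM pyruvate) or BHK (1 × 10^6 cells/mL; MEM-E, 10% FBS) cells were incubated at 37 °C, 5% CO2 with serial dilutions from 100 µM, 1:5. Viability by MTT after 48–96 h. CC50 from linear regression against untreated controls.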

[11] = Cytotoxicity against mock-infected MDBK cells after 48 to 96 hrs by MTT assay; format: cell-based, Bos taurus; conditions: cattle; outline: as §1
[12] = test system: Reovirus sp.; test: Antiviral activity against Reovirus type-1 infected in BHK21 cells assessed as inhibition of virus-induced cytopathogenicity after 3 to 4 days by MTT assay; format: functional, organism-based; conditions: BHK-21
[13] = Cytotoxicity against mock-infected human MT4 cells after 96 hrs by MTT assay; format: cell-based
Outline: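 Exponentially growing MT-4 cells were seeded at 1 × 10^5 cells/mL in RPMI-1640 with 10% FBS and held at 37 °C, 5% CO2 with serial compound dilutions. Viability was read by MTT after 96 h. CC50 from linear regression against untreated controls.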

[14] = test system: Human alphaherpesvirus 1; test: Antiviral activity against HSV1 infected in african green monkey Vero 76 cells assessed as reduction in plaque number after 3 days by plaque reduction assay; format: functional, organism-based; conditions: Human alphaherpesvirus 1, Vero, 72 h

SMILES	EC50 [1]	EC50 [2]	EC50 [3]	EC50 [4]	EC50 [5]	EC50 [6]	EC50 [7]	CC50 [8]	EC50 [9]	CC50 [10]	CC50 [11]	EC50 [12]	CC50 at 96 h [13]	EC50 [14]
CC(=O)Nc1ccc(Cc2nc3ccccc3[nH]2)cc1	> 100 µM	> 100 µM	> 100 µM	> 100 µM	> 100 µM	> 100 µM	> 100 µM	> 100 µM	> 100 µM	> 100 µM	> 100 µM	> 100 µM	> 100 µM	> 100 µM
CC(=O)Nc1ccc(Cc2nc3cc(C(F)(F)F)ccc3[nH]2)cc1	> 100 µM	> 100 µM	> 100 µM	> 100 µM	> 100 µM	> 100 µM	> 100 µM	> 100 µM	> 100 µM	> 100 µM	> 100 µM	> 100 µM	> 100 µM	> 100 µM
CCc1nc2ccccc2[nH]1	> 100 µM	> 100 µM	> 100 µM	> 100 µM	> 100 µM	> 100 µM	> 100 µM	> 100 µM	> 100 µM	> 100 µM	> 100 µM	> 100 µM	> 100 µM	> 100 µM
Clc1ccc2[nH]c(CCCC3NCC4CNCC3C4)nc2c1 (stereo unspecified)	25 µM	> 100 µM	> 100 µM	> 100 µM	> 100 µM	> 100 µM	> 100 µM	> 100 µM	> 100 µM	> 100 µM	> 100 µM	> 100 µM	> 100 µM	> 100 µM
Clc1ccc2[nH]c(CCCC3NCC4CC3CN3CCCCC43)nc2c1 (stereo unspecified)	> 100 µM	> 100 µM	> 100 µM	> 100 µM	> 100 µM	> 100 µM	> 100 µM	59 µM	> 100 µM	18 µM	56 µM	> 100 µM	51 µM	> 100 µM
COc1ccc(-c2nc3cc(C(F)(F)F)ccc3n2CCN(C)C)cc1	> 100 µM	> 100 µM	> 100 µM	> 100 µM	> 100 µM	> 100 µM	> 100 µM	> 100 µM	> 100 µM	> 100 µM	> 100 µM	> 100 µM	> 100 µM	> 100 µM
FC(F)(F)c1ccc2c(c1)nc(Cc1ccc(Cl)c(Cl)c1)n2C[C@@H]1CCCN2CCCC[C@H]12	> 100 µM	> 100 µM	> 100 µM	> 100 µM	> 100 µM	> 100 µM	> 100 µM	> 100 µM	> 100 µM	> 100 µM	37 µM	> 100 µM	> 100 µM	> 100 µM
COCCn1c(-c2ccc(OC)cc2)nc2cc(C(F)(F)F)ccc21	> 100 µM	> 100 µM	> 100 µM	> 100 µM	> 100 µM	> 100 µM	> 100 µM	> 100 µM	> 100 µM	> 100 µM	> 100 µM	> 100 µM	80 µM	> 100 µM
Clc1cc2nc(Cc3ccc(Br)cc3)[nH]c2cc1Cl	> 100 µM	> 100 µM	> 100 µM	> 100 µM	> 100 µM	> 100 µM	> 100 µM	73 µM	> 100 µM	10 µM	10 µM	> 100 µM	68 µM	> 100 µM
COc1ccc(Cc2nc3cc(C(F)(F)F)ccc3n2C[C@@H]2CCCN3CCCC[C@H]23)cc1	> 100 µM	> 100 µM	> 100 µM	> 100 µM	> 100 µM	> 100 µM	> 100 µM	89 µM	> 100 µM	> 100 µM	> 100 µM	> 100 µM	77 µM	> 100 µM
FC(F)(F)c1ccc2c(c1)nc(Cc1ccc(Cl)c(Cl)c1)n2C[C@H]1CCCN2CCCC[C@H]12	> 100 µM	> 100 µM	> 100 µM	> 100 µM	> 100 µM	> 100 µM	> 100 µM	> 100 µM	> 100 µM	34 µM	> 100 µM	> 100 µM	4 µM	> 100 µM
COc1ccc(Cc2nc3cc(C(F)(F)F)ccc3n2C[C@H]2CCCN3CCCC[C@H]23)cc1	> 100 µM	> 100 µM	> 100 µM	> 100 µM	> 100 µM	> 100 µM	> 100 µM	> 100 µM	> 100 µM	> 100 µM	> 100 µM	> 100 µM	≥ 100 µM	> 100 µM
COc1ccc2c(c1)nnn1c3cc(Cl)c(Cl)cc3nc21	> 100 µM	> 100 µM	> 100 µM	> 100 µM	> 100 µM	> 100 µM	> 100 µM	> 100 µM	> 100 µM	> 100 µM	> 100 µM	> 100 µM	> 100 µM	> 100 µM
CCN(CC)CCCn1c(-c2ccc(OC)cc2)nc2cc(C(F)(F)F)ccc21	> 100 µM	> 100 µM	> 100 µM	> 100 µM	> 100 µM	> 100 µM	> 100 µM	> 100 µM	> 100 µM	76 µM	> 100 µM	> 100 µM	> 100 µM	> 100 µM
Clc1ccc(Cc2nc3cc(Cl)c(Cl)cc3[nH]2)cc1	> 100 µM	> 100 µM	> 100 µM	> 100 µM	> 100 µM	> 100 µM	> 100 µM	71 µM	> 100 µM	> 100 µM	9 µM	> 100 µM	37 µM	> 100 µM
c1ccc2[nH]c(C[C@@H]3CCCN4CCCC[C@H]34)nc2c1	> 100 µM	> 100 µM	> 100 µM	> 100 µM	> 100 µM	> 100 µM	> 100 µM	> 100 µM	34 µM	78 µM	> 100 µM	> 100 µM	17 µM	> 100 µM
COc1ccc(-c2nc3cc(Cl)ccc3n2[C@@H]2CCCN3CCCC[C@H]23)cc1	> 100 µM	> 100 µM	> 100 µM	> 100 µM	> 100 µM	> 100 µM	> 100 µM	> 100 µM	> 100 µM	> 100 µM	> 100 µM	> 100 µM	> 100 µM	> 100 µM
FC(F)(F)c1ccc2c(c1)nc(-c1ccccc1)n2C[C@@H]1CCCN2CCCC[C@H]12	> 100 µM	> 100 µM	> 100 µM	> 100 µM	> 100 µM	> 100 µM	> 100 µM	90 µM	> 100 µM	75 µM	35 µM	> 100 µM	46 µM	> 100 µM
Clc1ccc(Cc2nc3cc(Cl)c(Cl)cc3[nH]2)cc1Cl	> 100 µM	> 100 µM	> 100 µM	> 100 µM	> 100 µM	> 100 µM	> 100 µM	70 µM	> 100 µM	> 100 µM	> 100 µM	> 100 µM	> 100 µM	> 100 µM
